Experimental findings from ChEMBL document CHEMBL2384977, “Synthesis and biological evaluation of novel styryl benzimidazole derivatives as probes for imaging of neurofibrillary tangles in Alzheimer's disease” (Bioorg Med Chem, 2013) are described below.

In series [1] the test system is Brain. The experiment in a line: Ratio of drug level in ddY mouse brain at 64.5 kBq, iv measured at 2 mins to drug level in ddY mouse brain at 64.5 kBq, iv measured at 60 mins. The format is ADME, organism-based. Conditions: in vivo.
The test system of series [2] is Brain. The series is described as follows: Ratio of drug level in mouse brain measured at 2.5 mins to drug level in mouse brain measured at 20 mins. In kind it is ADME, tissue-based. Conditions: in vivo.
Series [3] has as its target T1, Microtubule-associated protein tau (Homo sapiens, UniProt P10636). The experiment in a line: Binding affinity to recombinant human tau (441 amino acid residues) aggregates expressed in Escherichia coli assessed as apparent dissociation constant after 30 mins by fluorescence spectroscopic analysis. The following applies: read-out: Kd(app). A digest of the protocol: (§1)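 Tau: human 441-aa tau expressed in E. coli, aggregated at 1 mg/mL in MES buffer pH 6.8 with 0.1 mg/mL heparin, 37 °C for 3 days with shaking. Abeta1-42 aggregated at 0.25 mg/mL in PBS pH 7.4, 37 °C for 42 h with shaking. Aggregates at final 10 µg/mL were incubated with ligand (final 0.02–10 µM) for 30 min at room temperature. Apparent Kd was taken from fluorescence saturation curves at ex 440 nm, em 510 nm (tau) or em 480 nm (Abeta). Mean ± SEM of six independent experiments.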

Series [4] deals with T2, Amyloid-beta precursor protein (Homo sapiens, UniProt P05067). The experiment in a line: Binding affinity to amyloid beta (1 to 42) (unknown origin) aggregates assessed as apparent dissociation constant after 30 mins by fluorescence spectroscopic analysis. Conditions: read-out: Kd(app). A digest of the protocol: as §1
The target in series [5] is T1, Microtubule-associated protein tau. The series is described as follows: Binding affinity to hyperphosphorylated tau protein in entorhinal cortex of alzheimer disease patient brain at 300 uM after 30 mins by fluorescence microscopic analysis. The format is tissue-based. The essentials: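 Deparaffinized entorhinal cortex section from the same AD patient, incubated 30 min with ligand in 50% ethanol, then washed 30 s in ethanol. Imaged by fluorescence microscopy (excitation 450–490 nm, emission 510–560 nm). Spots were matched to Thioflavin S staining of the same patient's section.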

The species named for another series is Homo sapiens. The experiment in a line: Selectivity ratio of Kd(app) for amyloid beta (1 to 42) (unknown origin) aggregates to Kd(app) for recombinant human tau (441 amino acid residues) aggregates. The essentials:
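Human 441-aa tau, expressed in E. coli, was aggregated at 1 mg/mL (MES pH 6.8, 0.1 mg/mL heparin, 37 °C, 3 days, shaking). Aβ1–42 was aggregated at 0.25 mg/mL (PBS pH 7.4, 37 °C, 42 h). Aggregates were incubated 30 min at room temperature with ligand, and fluorescence read at ex 440 nm, em 510 nm (tau) or 480 nm (Aβ). Apparent Kd came from saturation curves over six independent experiments, and the ratio is Kd(Aβ)/Kd(tau).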

For series [6], the target named is T2, Amyloid-beta precursor protein. The series is described as follows: Binding affinity to amyloid beta (1 to 42) in alzheimer disease patient brain by immunohistochemical staining analysis. Conditions: tested as the 125I-labelled form. A digest of the protocol:
(§2)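 Autoradiography on 6-µm deparaffinized paraffin serial sections from an autopsy-confirmed AD case; control brain section also run. [125I]SBIM-3 (92.5 kBq/100 µL) for 1 h at room temperature, 50% EtOH for 2 h, water wash 30 s, then imaging plate exposure overnight. Labelling was compared with adjacent sections immunostained for phospho-tau (AT8) or Aβ1–42 (BC05).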

The target in series [7] is T1, Microtubule-associated protein tau. The series is described as follows: Binding affinity to hyperphosphorylated tau protein in alzheimer disease patient brain by immunohistochemical staining analysis. The following applies: tested as the 125I-labelled form. The essentials:
as §2

Series [8] has as its system Brain. The experiment in a line: Ratio of drug level in ICR mouse brain at 0.68 to 1.32 MBq, iv measured at 2 mins to drug level in ICR mouse brain at 0.68 to 1.32 MBq, iv measured at 60 mins. The following applies: in vivo. In kind it is ADME, organism-based.

Active and inactive are the calls of the source. No cut-off for these calls is given here.

T1 sequence (P10636 whole entry): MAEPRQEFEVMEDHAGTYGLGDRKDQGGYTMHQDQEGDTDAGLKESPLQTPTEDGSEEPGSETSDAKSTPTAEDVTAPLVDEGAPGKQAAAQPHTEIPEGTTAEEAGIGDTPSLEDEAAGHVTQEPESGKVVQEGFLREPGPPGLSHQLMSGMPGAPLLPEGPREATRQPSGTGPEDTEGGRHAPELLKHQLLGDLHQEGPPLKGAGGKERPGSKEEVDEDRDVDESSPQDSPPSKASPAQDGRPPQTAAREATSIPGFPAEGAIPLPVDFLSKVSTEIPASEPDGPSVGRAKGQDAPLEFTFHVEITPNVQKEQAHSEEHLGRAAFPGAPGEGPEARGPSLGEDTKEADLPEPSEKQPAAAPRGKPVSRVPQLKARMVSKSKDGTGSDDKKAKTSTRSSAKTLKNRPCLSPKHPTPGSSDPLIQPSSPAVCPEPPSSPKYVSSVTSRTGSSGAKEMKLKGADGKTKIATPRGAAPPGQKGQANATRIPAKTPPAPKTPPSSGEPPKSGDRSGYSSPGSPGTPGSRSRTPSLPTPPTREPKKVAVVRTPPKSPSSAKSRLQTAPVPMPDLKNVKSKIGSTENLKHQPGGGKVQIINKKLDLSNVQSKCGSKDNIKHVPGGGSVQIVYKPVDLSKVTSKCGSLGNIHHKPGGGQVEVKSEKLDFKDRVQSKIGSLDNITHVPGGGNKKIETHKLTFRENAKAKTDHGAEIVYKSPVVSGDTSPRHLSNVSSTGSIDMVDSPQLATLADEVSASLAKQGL
T2 sequence (P05067 whole entry): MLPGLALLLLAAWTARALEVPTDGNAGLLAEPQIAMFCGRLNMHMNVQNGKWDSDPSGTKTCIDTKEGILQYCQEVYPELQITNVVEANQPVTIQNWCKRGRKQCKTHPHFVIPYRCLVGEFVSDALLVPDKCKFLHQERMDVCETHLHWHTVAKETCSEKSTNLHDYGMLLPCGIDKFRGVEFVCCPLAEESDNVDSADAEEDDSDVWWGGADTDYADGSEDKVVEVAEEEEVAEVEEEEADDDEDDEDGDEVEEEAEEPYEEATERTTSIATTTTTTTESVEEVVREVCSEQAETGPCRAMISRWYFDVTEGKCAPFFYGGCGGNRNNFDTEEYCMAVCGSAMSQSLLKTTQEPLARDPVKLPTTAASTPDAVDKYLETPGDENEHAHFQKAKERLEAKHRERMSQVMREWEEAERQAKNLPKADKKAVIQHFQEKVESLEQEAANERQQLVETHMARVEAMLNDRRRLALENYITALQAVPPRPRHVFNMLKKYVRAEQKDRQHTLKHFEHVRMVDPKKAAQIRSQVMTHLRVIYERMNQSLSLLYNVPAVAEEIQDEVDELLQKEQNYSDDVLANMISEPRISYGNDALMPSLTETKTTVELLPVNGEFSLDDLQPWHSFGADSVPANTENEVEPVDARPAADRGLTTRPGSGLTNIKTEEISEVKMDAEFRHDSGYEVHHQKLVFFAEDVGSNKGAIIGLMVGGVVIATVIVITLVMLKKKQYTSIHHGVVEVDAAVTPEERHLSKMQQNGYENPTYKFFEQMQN

In the case of `CN(C)c1ccc(/N=N/c2nc3ccc(OCCOCCOCC[18F])cc3s2)cc1`, the Ratio in the series on Brain [1] is reported as 1.69.

As for `[18F]CCC1CCN(c2ccn3c(n2)nc2ccccc23)CC1`, the Ratio in the series on Brain [2] turned out to be 2.92.

For the compound `CN(C)c1ccc(/C=C/c2nc3ccc(I)cc3[nH]2)cc1`, the Kd came to 300 nM in series [3] and 820 nM in series [4]. In addition, the result in series [5], in series [6] and in [7] was Active. In the series listed under Homo sapiens, the Selectivity ratio came out at 2.73.

Take `Nc1ccc(-c2ccc3cc(OCC[18F])ccc3n2)cc1`: in the series with Brain [8], the Ratio is recorded as 1.83.
